Results from ChEMBL document CHEMBL4513216, “Probing the Open Global Health Chemical Diversity Library for Multistage-Active Starting Points for Next-Generation Antimalarials” (ACS Infect Dis, 2020).

Assay: Toxicity liver stage against HepG2, at 10uM
Type: cell-based
Design: test concentration 10 uM, cell line HepG2-A16-CD81EGFP
Settings: human, HepG2-A16-CD81EGFP cells; read-out: INHIBITION
Procedure, shortened: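 Uninfected HepG2-A16-CD81EGFP cells, 3 × 10^3 per well, 1536-well, plated on prespotted compound at 10 μM final, parasite-free screening media added to match infected plates; puromycin 10 μM positive, DMSO 0.5% negative; run in parallel with 48 h PbLuc assay at 37 °C, 5% CO2; viability by CellTiter-Glo luminescence, normalized to controls.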

CC(C)(C)c1nnnn1CC(=O)N(CCC#N)c1ccccc1
cytotoxicity at 10 µM: -14.2%

FC(F)(F)Oc1ccc(-c2noc([C@@H]3Cc4nc[nH]c4CN3)n2)cc1
cytotoxicity at 10 µM: -7.47%

Cc1cnc2n(c1=O)CC(C(=O)NCc1ccccc1Cl)CS2 (centres undefined)
cytotoxicity at 10 µM: -1.74%

COc1ccc(S(=O)(=O)C2CCN(C(=O)c3cc(C)cs3)CC2)cc1
cytotoxicity at 10 µM: 3.07%

N#Cc1ccc2c(c1)CN(C(=O)c1nc[nH]n1)C2c1cnco1 (centres undefined)
cytotoxicity at 10 µM: -2.6%

CC(C)Nc1nc2c(c(NC3CC3)n1)CN(C(=O)c1ccnnc1)CC2
cytotoxicity at 10 µM: -0.449%

CCS(=O)(=O)N1Cc2c(Cn3ccnc3)nn(C(C)C)c2C1
cytotoxicity at 10 µM: 11.5%

Cc1noc(C)c1CN1CC2(CCCCN2c2cncnc2)CC1=O (centres undefined)
cytotoxicity at 10 µM: 4.13%

Cc1ncsc1C(=O)N1CC[C@@H]2[C@@H](CC1)OCCN2c1cccnc1
cytotoxicity at 10 µM: 9.4%

O=C(c1ccco1)N1CCC2(CC1)C(=O)Nc1ccccc12
cytotoxicity at 10 µM: -144%

Cc1cccc(N2CCN(c3ccn4c(=O)[nH]nc4n3)CC2)c1C
cytotoxicity at 10 µM: 36%

CSC1=Nc2c(cnn2-c2ccc(Cl)cc2)C2=NCCCN12
cytotoxicity at 10 µM: 7.41%

Cc1ccc(CN2CCC3(C2)C(=O)N(CC(C)C)c2ccccc23)s1 (centres undefined)
cytotoxicity at 10 µM: -0.324%

CC1CCC(NC(=O)c2nn(C)cc2Br)CC1 (centres undefined)
cytotoxicity at 10 µM: -3.76%

Cc1nn(C)c2cnn(Cc3ccc(C(=O)N4CCN(C)CC4)o3)c12
cytotoxicity at 10 µM: 14.3%

Cc1cc(C)c2cc(CNC(C)C)c3nn(C)c(=O)n3c2c1
cytotoxicity at 10 µM: -5%

CN(CC(=O)NC(C)(C)C)Cc1cccc2c1OCCO2
cytotoxicity at 10 µM: -26.5%

CCn1ccnc1CN1CCCC1c1c(C)nn(C)c1OC (centres undefined)
cytotoxicity at 10 µM: -0.386%

Cc1nc(COc2ccc(OC3CCCCNC3=O)cc2)oc1C (centres undefined)
cytotoxicity at 10 µM: 15.2%

CC(O)CN(C)S(=O)(=O)c1ccc(C#N)cc1F (centres undefined)
cytotoxicity at 10 µM: -6.67%

Cc1cc(C(N)=O)ccc1NC(=O)N1CCN(c2cccs2)CC1
cytotoxicity at 10 µM: 10.1%

CCc1ccc(C2CCCN2C(=O)CNC(=O)CCC(C)C)o1 (centres undefined)
cytotoxicity at 10 µM: -10.2%

CN(Cc1ccc(C#N)cc1)c1ncc(C(N)=O)cc1Cl
cytotoxicity at 10 µM: 18.5%

Cc1ccc(CNCc2nnc3n2CC(C(F)(F)F)CC3)o1 (centres undefined)
cytotoxicity at 10 µM: 9.87%

Cc1nc(CN2CCN(C(=O)CCc3cccnc3)CC2)no1
cytotoxicity at 10 µM: -8.64%

CCC(CC)c1cc(CNC(=O)N2CCCC(C(=O)NC)C2)on1 (centres undefined)
cytotoxicity at 10 µM: -18.6%

Cc1sc2nc(C(F)(F)F)nc(N3CCN(C)CC3)c2c1C
cytotoxicity at 10 µM: -3.47%

Cc1cccc(C(C)(C)NC(=O)CS(=O)(=O)CC(C)C)c1
cytotoxicity at 10 µM: 0.927%

CCOc1ccc(C(F)(F)F)cc1NCc1cc(C)on1
cytotoxicity at 10 µM: -49.3%

Cn1[nH]c(C2CCC2)c(-c2ccc3c(c2)OCO3)c1=N
cytotoxicity at 10 µM: -42.3%

CCOc1ccc(C(F)(F)F)cc1NCc1nc(C)c(C)o1
cytotoxicity at 10 µM: -45.3%

O=C(Cn1cnnn1)NCC1(O)CCCc2ccccc21 (centres undefined)
cytotoxicity at 10 µM: -42.3%

CSCC(CCO)NC(=O)c1cccc(F)c1Cl (centres undefined)
cytotoxicity at 10 µM: 11.7%

COCCN1CCN(CC(=O)N(C)Cc2ccsc2)CC1
cytotoxicity at 10 µM: -153%

CCN(CC)C(=O)N1CCN(C2=NCC(C)S2)CC1 (centres undefined)
cytotoxicity at 10 µM: -148%

Cc1ccc(CNCc2cccc3cn[nH]c23)c(OC2CCOC2)c1 (centres undefined)
cytotoxicity at 10 µM: 9.6%

COCc1nc(CNc2cccc(-c3nc(C)c(C)o3)c2)cs1
cytotoxicity at 10 µM: 5.11%

O=C(COCC1CC1)N1CCSCC1
cytotoxicity at 10 µM: -21.2%

CC1CN(C)CCN1C(=O)c1cnn(-c2ccc(Cl)cc2)c1 (centres undefined)
cytotoxicity at 10 µM: -22.7%

CSC1(CNC(=O)NC(C)c2ccc(F)c(F)c2)CCOCC1 (centres undefined)
cytotoxicity at 10 µM: 1.71%

CS(=O)(=O)CCC(=O)NC1(c2cccc(C(F)(F)F)c2)CCC1
cytotoxicity at 10 µM: -40.1%

Cc1cnc(CN(Cc2cccc(O)c2)CC2CC2)cn1
cytotoxicity at 10 µM: 16.7%

COc1c(C2CCCN2Cc2cn3ccsc3n2)c(C)nn1C (centres undefined)
cytotoxicity at 10 µM: -51.2%

Cc1ncc(CNCC(=O)NC2CCCCC2)n1-c1ccccc1
cytotoxicity at 10 µM: -4.75%

CN(C)C(=O)N1CCC(c2nc3ccc(-c4ccccc4)cn3n2)CC1
cytotoxicity at 10 µM: 5.9%

COCC(=O)N1CCC2(C1)c1ccccc1S(=O)(=O)N2C (centres undefined)
cytotoxicity at 10 µM: 3.57%

COCC(=O)N1C[C@H](N(C)Cc2cncnc2)[C@H]2OCCC[C@H]21
cytotoxicity at 10 µM: -99.2%

CS(=O)(=O)NCc1nnc2n1CCN(Cc1ccncc1)C2
cytotoxicity at 10 µM: -73.6%

Cc1nc(CN2C[C@@H]3CN(C(=O)c4ccoc4C)C[C@@H]3C2=O)cs1
cytotoxicity at 10 µM: -76.8%

CCCNC(=O)c1cc(-c2cnc(N3CCCC3)nc2)cn1C
cytotoxicity at 10 µM: -54.6%

COCC(=O)N1CCC2(CC1)CN(c1ccsc1)C(=O)CO2
cytotoxicity at 10 µM: -75.6%

O=C(NC1CCC1)C1=NOC2(CCN(Cc3ccco3)C2)C1 (centres undefined)
cytotoxicity at 10 µM: -80.6%

OC[C@H]1CCCN1c1nccc(-c2cncnc2C2CCCCC2)n1
cytotoxicity at 10 µM: 0.0815%

Cc1csc2ncc(-c3ccnc(N4CCC[C@H](C(N)=O)C4)n3)c(=O)n12
cytotoxicity at 10 µM: -13.3%

CC(C)[C@@H]1CN(C2CCN(Cc3ccccc3)CC2)C[C@H]1NS(C)(=O)=O
cytotoxicity at 10 µM: -10.7%

O=C(NCc1ccco1)N1CCC(n2cc(-c3ccccn3)nn2)CC1
cytotoxicity at 10 µM: 16.9%

Cc1ccc(-c2cc(C(=O)NCCCc3csc(N)n3)[nH]n2)o1
cytotoxicity at 10 µM: 79.5%

COCCN(CCOC)c1nc2c(s1)c(C)nn2C
cytotoxicity at 10 µM: -40.5%

O=C(O)[C@@H]1CN(C(=O)c2ccc(F)c(F)c2)C[C@H]1c1cccc(F)c1
cytotoxicity at 10 µM: -113%

CC(=O)N[C@@H]1CN(C2CCN(c3cccc(C)c3C)CC2)C[C@H]1C(C)C
cytotoxicity at 10 µM: -11.7%

CCN(CCn1cccn1)C(=O)CN1C(=O)OC[C@@H]1C(C)C
cytotoxicity at 10 µM: 1.97%

COc1ccc(-c2nccn2C[C@@H]2CCCN3CCCC[C@H]23)cc1
cytotoxicity at 10 µM: 4.71%

CC(C)C1CN(S(=O)(=O)N2CCCC2)CCCN1Cc1ccc(F)cc1 (centres undefined)
cytotoxicity at 10 µM: 7.2%

CCC(CC)NCC(c1ccccn1)N1CCOCC1 (centres undefined)
cytotoxicity at 10 µM: -44.8%

CC(C)CN1CCc2[nH]cnc2C12CCN(C(=O)c1ccnn1C)CC2
cytotoxicity at 10 µM: -4.77%

O=C(O)COc1ccc(Cl)cc1CN1CCC2(CCOCC2)CC1
cytotoxicity at 10 µM: -6.55%

CN1CCN(CCCNCc2cc(O)c3cc(F)ccc3n2)CC1
cytotoxicity at 10 µM: -45.4%

CCc1nccn1CCCNc1nccc(-c2c(C)nn(C)c2C)n1
cytotoxicity at 10 µM: 2.96%

CCC[C@@H]1CN(Cc2cc(C#N)n(C)c2C)C[C@H]1NS(C)(=O)=O
cytotoxicity at 10 µM: -132%

Cc1nnc(CN2C[C@H](NC(=O)CC3CCCC3)[C@@H](C3CC3)C2)s1
cytotoxicity at 10 µM: -42.4%

Cc1cc(CN(C)C(=O)CN2CC3(CCNCC3)OC2=O)n(C)n1
cytotoxicity at 10 µM: 9.81%

COc1cccc2c1OCC(C(=O)NCCc1nnc(C)s1)C2 (centres undefined)
cytotoxicity at 10 µM: -42.1%

Cc1cc(C(=O)NCCC(C)C)ccc1NS(C)(=O)=O
cytotoxicity at 10 µM: 7.04%

CN(C)S(=O)(=O)c1csc(C(=O)N2CCSCC2)c1
cytotoxicity at 10 µM: -51.6%

COc1cccc(SCC(=O)N2CCC(N3CCCC(O)C3)CC2)c1 (centres undefined)
cytotoxicity at 10 µM: -18.7%

COCCN(CC1CC1)c1nc(CCN)nc2sc(C)c(C)c12
cytotoxicity at 10 µM: 0.956%

COc1ncccc1C(=O)N1CCCC1c1nc(-c2ccccc2)no1 (centres undefined)
cytotoxicity at 10 µM: 1.75%

CC(=O)c1c(C)nn(CC(=O)N2CCCC2c2ccc(C(N)=O)s2)c1C (centres undefined)
cytotoxicity at 10 µM: 1.16%

COc1cccc(C(=O)N2CCCC(C(=O)CCc3ccccc3)C2)c1 (centres undefined)
cytotoxicity at 10 µM: -20%

CC(C)c1cc(NCC(C)N2CCCC2)n2nccc2n1 (centres undefined)
cytotoxicity at 10 µM: -12.4%

CSCC(=O)N1CCC2(CC1)c1ccccc1CC2O (centres undefined)
cytotoxicity at 10 µM: -19.8%

CN1CCC(Oc2ccc(NC(=O)c3cccc(Cl)c3)cc2)CC1
cytotoxicity at 10 µM: -8.45%

COc1ccc(CNc2cnn(CC(F)F)c2)cc1
cytotoxicity at 10 µM: -7.47%

Cc1cccc(NC(=O)c2[nH]nc(C(C)C)c2Br)n1
cytotoxicity at 10 µM: -2.95%

CCc1cccc(N2CCC(NC(=O)C3CCC3)CC2)c1
cytotoxicity at 10 µM: 3.6%

COc1ccc(OCCCNCCn2cccn2)cc1
cytotoxicity at 10 µM: -20%

CCc1n[nH]c(C2CN(Cc3nc(C4CC4)no3)CCO2)n1 (centres undefined)
cytotoxicity at 10 µM: -10.8%

Cc1cc(C)n(CCC(=O)N2CCCC(n3cncn3)C2)n1 (centres undefined)
cytotoxicity at 10 µM: -5.05%

CC(=O)N(Cc1noc(C)n1)C1CCN(Cc2ccon2)C1 (centres undefined)
cytotoxicity at 10 µM: 4.74%

CC1(C)CC(N(Cc2ccccc2)Cc2cccnc2)CC(C)(C)N1
cytotoxicity at 10 µM: 2.67%

Cc1cccc(N2CC[C@H]3[C@H](CO[C@@H]3CN(C)Cc3ccco3)C2)n1
cytotoxicity at 10 µM: 13.8%

c1ccc(N2CC[C@@H]3CN(Cc4ccncc4)CCO[C@@H]3C2)cc1
cytotoxicity at 10 µM: 9.49%

CC(=O)c1ccc(NC(=O)c2ccc3c(c2)C2(CCCCC2)CN3)cc1
cytotoxicity at 10 µM: -108%

Cc1ccc2c(n1)N(Cc1cccnc1)CCN(C1CCOCC1)C2
cytotoxicity at 10 µM: -71.6%

COc1cccc(CN(Cc2ccco2)Cc2cnc(C)n2C)c1
cytotoxicity at 10 µM: 3.65%

CS(=O)(=O)NC[C@]12COC[C@H]1CN(CCc1ccccc1)C2
cytotoxicity at 10 µM: 12.3%

C1CCC(CO[C@@H]2CC[C@H]3[C@H]2OCCN3CC2CCOCC2)C1
cytotoxicity at 10 µM: 11.4%

O=C(c1cscn1)N1CCCC2(CCN2Cc2cccc(F)c2)C1 (centres undefined)
cytotoxicity at 10 µM: -112%

c1cncc(CN2CCCn3nnc(COCC4CC4)c3C2)c1
cytotoxicity at 10 µM: -110%

CS(=O)(=O)N1C[C@@H]2COC[C@]2(CN2CCOCC2)C1
cytotoxicity at 10 µM: 0.472%

COCc1n[nH]c2c1CN(Cc1cccs1)C2
cytotoxicity at 10 µM: 3.3%

O=C(c1cccc(Cl)c1)N1CC[C@H]2[C@H]1CCN2CC1CC1
cytotoxicity at 10 µM: -75%

CN1CCN(S(=O)(=O)c2cccc(F)c2)Cc2cccnc21
cytotoxicity at 10 µM: -110%

Cc1nc(CN2CCCn3cnc(COC(C)C)c3C2)cs1
cytotoxicity at 10 µM: -73.4%

CCOCc1nn(CC2CC2)c2c1CN(Cc1cccs1)CC2
cytotoxicity at 10 µM: -108%

Cc1cc(CN2C[C@@H](C)[C@@]3(CCN(C)C3=O)C2)oc1C
cytotoxicity at 10 µM: 8.34%

Cc1cccc(C(=O)N2CC[C@@H]3[C@H]2CCC(=O)N3c2ccccc2)n1
cytotoxicity at 10 µM: -94.8%

Cc1cc(CN2C[C@@H]3CC[C@H]2CN(C2Cc4ccccc4C2)C3)on1
cytotoxicity at 10 µM: 1.58%

CC(C)CNC(=O)[C@H]1C[C@H]2CN(Cc3cccnc3)C[C@@H]1O2
cytotoxicity at 10 µM: -1.16%
